Source: PubChem
Hsp70 activator – transcriptional activators of Hsp70; HeLa Hsp70 promoter luciferase reporter, luminescence; scaled: vehicle 0, proteasome-inhibitor control 100%; activation, % at 10 µM; 200,000 compounds, 0.04% hits; AID 1203;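 active = activation above the mean across all tested compounds plus 3 SD, cutoff set per campaign, cut at about 5.5% in these data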;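 note: 100% = MG132 at 30 µM as the positive control and 0% = DMSO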
Wee1 degr inh – inhibitors of human Wee1 degradation. P30291. reporter increase, % at 5 µM. HeLa Luc-Wee1K328M stability, luciferase luminescence; 100% = proteasome inhibitor MG132 effect. 220,000 compounds, 1.2% hits;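 active = activation above the mean of all tested compounds plus 3 SD, set per screening run, cut at about 8.8% in these data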;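 note: cells exposed to compound for 20 h before luminescence read; 0% = DMSO alone and 100% = MG132 at 30 µM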
Target sequence (P30291 whole entry K328M): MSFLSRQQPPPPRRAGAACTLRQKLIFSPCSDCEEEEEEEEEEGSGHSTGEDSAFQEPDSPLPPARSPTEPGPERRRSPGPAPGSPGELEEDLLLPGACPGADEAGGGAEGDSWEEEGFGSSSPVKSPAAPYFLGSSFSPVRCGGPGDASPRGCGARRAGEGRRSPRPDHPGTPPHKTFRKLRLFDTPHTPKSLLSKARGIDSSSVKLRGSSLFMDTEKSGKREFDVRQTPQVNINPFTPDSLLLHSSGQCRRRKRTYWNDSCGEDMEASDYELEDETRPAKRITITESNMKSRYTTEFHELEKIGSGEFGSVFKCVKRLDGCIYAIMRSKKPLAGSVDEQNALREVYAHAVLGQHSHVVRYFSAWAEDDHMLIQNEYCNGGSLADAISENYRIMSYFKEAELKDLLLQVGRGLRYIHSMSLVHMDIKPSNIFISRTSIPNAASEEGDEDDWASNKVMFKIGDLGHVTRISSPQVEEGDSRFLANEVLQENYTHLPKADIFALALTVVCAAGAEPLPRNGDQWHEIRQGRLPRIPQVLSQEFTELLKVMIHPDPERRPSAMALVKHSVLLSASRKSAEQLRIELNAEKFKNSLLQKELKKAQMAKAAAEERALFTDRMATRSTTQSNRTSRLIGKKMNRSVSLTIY
Pf gamet viab – P. falciparum stage V gametocyte viability inhibition; P. falciparum stage V gametocytes, ATP luminescence, 24 h; inhibition, % at 10.9 µM; 150,000 compounds, 0.065% hits; AID 743093;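 active = inhibition above the mean plus 3 SD of compounds within the control limits, set per campaign, cut at about 38% in these data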;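 note: 0% = DMSO wells and 100% = medium only without gametocytes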
MDM2 E3 inh – blocks human Mdm2 ubiquitin ligase activity | cell-based MDM2 ubiquitination luciferase reporter, 2 h; 0 = plate control, 100 = twice control, blank-subtracted | signal enhancement, % at 5 µM | 210,000 compounds, 0.11% hits;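 active = signal enhancement of 30% or more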;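 note: luminescence tracks abundance of the self-degrading MDM2-luciferase fusion protein; higher signal means inhibition of MDM2 E3 ligase activity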
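Test system: stable mammalian line carrying autodegrading MDM2–luciferase fusion reporter; quantity: 2000 cells in each well; times: 4 h cell settling then 2 h compound exposure, 37 °C; detection: luminescence with SteadyLite reagent, 15 min at room temperature; evaluation: percent signal gain over controls, blank-subtracted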
Wee1 stab conf – human Wee1 degradation inhibition, confirmation; shares compounds with Wee1 degr inh; HeLa Luc-Wee1K328M degradation, luminescence; vehicle 0%, proteasome-blocked wells 100%; activation, % at 5 µM; 1,100 compounds, 4% hits; in the data active = activation above about 8.9%
Starred values were filed as active, the others as inactive; . = no result given. Compounds with a hit are over-represented: about 1.3% of the library has one in this group of screens.

SMILES	Hsp70 activator	Wee1 degr inh	Pf gamet viab	MDM2 E3 inh	Wee1 stab conf
OC(CSc1c(Cl)cccc1Cl)CN1CCN(c2ccc(F)cc2)CC1 (centres undefined)	-0.1	-3.9	-13.2	-17.8	.
O=C(Nc1ccon1)c1cccc(S(=O)(=O)N2CCCC2)c1	-0.2	29.0*	0.6	-1.9	-0.5
CC(=O)C1=C(c2ccccc2)NC(=O)NC1c1ccc(O)c(Cl)c1 (centres undefined)	.	.	-1.1	.	.
CC(C)CC1C2C(=O)N(c3ccccc3)C(=O)C2ON1c1ccccc1 (centres undefined)	.	-0.2	11.4	2.8	.
CCOC(=O)c1ccc(-n2c(N)c(C(=O)NCC3CCCO3)sc2=S)cc1 (centres undefined)	-0.4	0.4	-8.0	-16.2	.
O=C(Nc1ccc(S(=O)(=O)Nc2nccs2)cc1)c1cnc(Cl)c(Cl)c1	.	19.0*	-6.8	.	0.5
OCCN(CCO)c1ncnc2c1sc1nc(N3CCOCC3)c3c(c12)CCCC3	-0.3	13.9*	-7.7	-15.4	1.3
COc1cc(C2C=C(c3cccs3)Nc3ncnn32)cc(OC)c1OC (centres undefined)	-0.3	-2.4	.	-23.8	.
COc1cccc(/C=N/NC(=O)c2cc3c(OC)c(OC)ccc3[nH]2)c1OC	-0.2	11.6*	15.0	-15.2	10.3*
Cc1nnc(NC(=O)Cn2cnc3c2c(=O)n(C)c(=O)n3C)s1	-0.6	11.7*	.	8.4	0.0
Cn1c2c(c(=O)n(C)c1=O)C(CC(=O)Nc1ccc(F)cc1)C(=O)N2 (centres undefined)	-0.2	11.2*	.	-9.1	-0.3
CC(C)C(=O)Nc1ccc(NC(=O)c2ccc(COc3ccccc3)cc2)cc1	.	.	2.6	.	.
FC(F)(F)c1cc(-c2cccs2)nc2nc(N3CCOCC3)sc12	-0.1	12.2*	.	6.3	-0.7
COc1ccc(CC(=O)NC(C)C2COc3ccccc3O2)cc1OC (centres undefined)	-0.4	1.2	.	6.8	.
Cc1ccc2nc(NC(=O)COC(=O)c3ccco3)sc2c1	0.3	11.5*	-13.5	-11.2	6.9
CCOC(=O)C1=C(C)NC(=S)NC1/C=C/c1ccccc1 (centres undefined)	-0.4	16.0*	.	-4.5	4.6
COc1ccc(NC(=O)CSCC(=O)NCCc2ccccn2)cc1	0.0	16.3*	-10.9	-10.8	-1.5
COc1ccc(C2=NN(C(=O)CN3CCCCC3)C(c3ccc(OC)cc3)C2)cc1 (centres undefined)	.	13.3*	-183.8	-14.4	2.6
CC1CCCCN1C(=O)CSc1nnc(-c2c[nH]c3ccccc23)o1 (centres undefined)	-0.4	12.6*	.	3.6	1.4
O=C(COC(=O)Cn1cnc2ccccc21)Nc1cc(S(=O)(=O)N2CCOCC2)ccc1Cl	.	0.1	4.7	.	.
O=C(OCc1ccccc1)C1=NNC2C(=O)N(Cc3ccccc3)C(=O)C12 (centres undefined)	-0.3	0.4	.	-13.0	.
O=C(C1=NN[C@@H]2C(=O)N(Cc3ccccc3)C(=O)[C@H]12)c1ccc(F)cc1	.	11.0*	11.7	-10.9	-2.6
CCCCNC(=S)N(Cc1ccco1)Cc1cc2cc3c(cc2[nH]c1=O)OCCO3	0.2	-2.1	6.8	-1.1	.
NS(=O)(=O)c1ccc(NC(=O)CN2C(=O)c3ccccc3C2=O)cc1	.	19.2*	-22.5	.	-1.9
Cc1ccc(NC(=O)CCC(=O)c2cccs2)c(O)c1	.	14.5*	-4.0	.	-0.2
SMILES	Hsp70 activator	Wee1 degr inh	Pf gamet viab	MDM2 E3 inh	Wee1 stab conf
O=C(CCc1n[nH]c(=O)[nH]c1=O)Nc1cccc([N+](=O)[O-])c1	0.1	13.3*	.	-10.1	-2.0
CCCCNc1nc(N)nc(-c2cc(Cl)ccc2O)n1	-0.1	14.1*	-21.6	-10.4	1.7
CC(C)N(c1ccccc1)c1ccc(NC(=O)COC(=O)CCN2C(=O)c3cccc([N+](=O)[O-])c3C2=O)cc1	-0.3	19.6*	-17.4	-4.0	-0.8
Cn1cc(Br)c(C(=O)NC2C3CC4CC(C3)CC2C4)n1 (centres undefined)	0.2	12.1*	4.6	.	-0.2
CC(C)(C)NC(=O)COC(=O)c1ccc(Cl)cc1O	-0.2	-2.4	-8.5	-15.6	.
CCOC(=O)C1=C2SCC(=O)N2C(N)=C(C#N)C1	-0.3	-1.0	.	-15.4	.
CC(C)S(=O)(=O)c1csc(NC(=O)Nc2ccc(Cl)cc2)c1	.	5.8	-13.4	-11.3	.
CC(=O)Nc1ccccc1C(=O)C(=O)Nc1ccc(C)c(F)c1	0.1	17.8*	15.2	-3.4	8.0
Cc1cc(C)nc(NC(=O)c2ccc(COc3ccccc3Cl)cc2)c1	0.2	14.0*	.	-23.2	2.2
CC1=[N+](C)c2c(ccc3cccnc23)C1(C)C	-0.1	2.8	-17.6	-22.1	.
Cc1ccc(C2(c3ccc(C)cc3)CC2C(=O)Nc2ccc([N+](=O)[O-])cc2O)cc1 (centres undefined)	-0.2	-2.0	.	-2.2	.
Cc1ccc(NC(=O)c2noc3c2CCCCC3)cc1C	-0.3	12.7*	-0.1	-39.3	0.8
CCc1cccc(CC)c1NC(=O)CO/N=C(\C)c1cccs1	-0.2	-0.8	-3.0	-20.0	.
CCc1ccc(NC(=O)CSC2=C(C#N)C(c3ccco3)C3=C(CCCC3=O)N2)cc1 (centres undefined)	-0.4	-0.5	2.2	10.3	.
CCOC(=O)C1CCN(C(=O)CN2C(=O)C(CC)Oc3ccccc32)CC1 (centres undefined)	-0.2	-1.1	16.6	-13.9	.
CC(C)c1ccccc1OS(N)(=O)=O	.	.	8.4	.	.
CC1=NNC(=O)/C1=C\c1cn(-c2ccccc2)nc1-c1ccccc1	4.5	-2.4	-0.5	8.0	.
O=C(Nc1ccc(F)cc1F)c1csc(-c2cccs2)n1	0.2	11.0*	-16.7	-6.8	3.1
C=C(C)CNC(=S)N/N=C/c1c(F)cccc1F	0.0	14.3*	-0.3	-5.8	0.4
CC(C)c1ccc(N(CC(=O)N2CCN(Cc3ccccc3)CC2)S(C)(=O)=O)cc1	.	.	8.0	.	.
O=C(COC(=O)c1ccc(Br)cc1)NCc1ccc(F)cc1	-0.2	-2.0	3.6	-4.2	.
COc1ccc(/C=C2\SC(N3CCc4ccccc4C3)=NC2=O)cc1OC	-0.5	0.3	-33.3	-2.8	.
O=C(N/N=C/c1ccc(Cl)cc1)c1cc2c(s1)-c1ccccc1CC2	0.1	26.3*	5.4	0.4	6.1
Cc1ccc(NC(=O)Nc2ccc(Cl)cn2)cc1	0.4	11.0*	15.5	-1.0	3.7
O=C(NCC1CCCO1)C(c1cccnc1)N(C(=O)Cc1cccs1)c1ccccc1 (centres undefined)	0.0	16.9*	1.3	-16.6	0.5
O=S(=O)(c1cccs1)N1CCN(c2ccc(O)cc2)CC1	.	22.9*	-27.9	-6.1	-2.4
Cn1c(NC(=O)/C=C/c2ccc(Cl)c(Cl)c2)cc(=O)n(C)c1=O	-0.2	2.8	.	-3.7	.
Cc1ccc(C(=O)NC2CC(C)(C)NC(C)(C)C2)cc1C	0.1	11.9*	.	-2.5	-5.3
Cc1ccc(-c2nn(-c3ccccc3)cc2C(N)=O)o1	-0.2	-1.9	-26.2	11.6	.
O=C1C=CC(=O)C(C2=C3C(=O)N(CCc4ccccc4)CC(=O)N3CCC2)=C1	-0.2	-2.2	6.0	4.6	.
